Blank lines part the entries; values can stand above or below the compound they belong to. Active and inactive are the calls of the source. The calls are words filed in the database; no cut-off is given here.
Tests used:
Homo sapiens = organism: Homo sapiens; conditions: at 0.5 µM;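 further: HDAC activity measured in a nuclear extract, with percent inhibition expressed against control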
Histone deacetylase 1 [1] = biological target: T1, Histone deacetylase 1 (Homo sapiens, UniProt Q13547); test: Potency index, ratio of SAHA IC50 to compound IC50 for inhibition of recombinant HDAC1 (unknown origin) expressed in baculovirus expression system
MDA-MB-231 = test: Antiproliferative activity against human MDA-MB-231 cells assessed as reduction in cell viability after 48 hrs by SRB assay; format: functional, cell-based; conditions: MDA-MB-231, 48 h
Histone deacetylase 1 [2] = biological target: T1, Histone deacetylase 1; test: Inhibition of recombinant HDAC1 (unknown origin) expressed in baculovirus expression system using Ac-peptide-AMC as substrate preincubated for 15 mins followed by substrate addition by fluorescence based protease coupled assay
MCF-10A = test: Cytotoxicity against human MCF10A cells assessed as reduction in cell viability after 48 hrs by SRB assay; format: ADME, cell-based
BEAS-2B = test: Cytotoxicity against human BEAS2B cells assessed as reduction in cell viability after 48 hrs by SRB assay; format: ADME, cell-based
[3] = Cytotoxicity against human MCF10F cells assessed as reduction in cell viability after 48 hrs by SRB assay; format: ADME, cell-based; conditions: MCF-10F
A549 [4] = test: Antiproliferative activity against human A549 cells assessed as reduction in cell viability after 48 hrs by SRB assay; format: functional, cell-based; conditions: A549, 48 h
Summary of the method: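 A549 cells in RPMI 1640 with 10% FBS at 37 °C, 5% CO₂, seeded 24 h before treatment at various concentrations. Cells were fixed with 10% TCA for 1 h at 4 °C and stained with 0.4% SRB for 5 min at room temperature. After 1% acetic acid washes, dye was dissolved in 10 mM Tris and A540 read. IC50 from three independent experiments in triplicate, mean ± SD.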

MCF7 = test: Antiproliferative activity against human MCF7 cells assessed as reduction in cell viability after 48 hrs by SRB assay; format: functional, cell-based; conditions: MCF7, 48 h
A549 [5] = test: Induction of apoptosis in human A549 cells assessed as viable cells at 2.5 uM after 72 hrs by Annexin V-phycoerythrin/7-AAD staining based flow cytometric analysis (reference value: 96.57%); format: functional; conditions: A549, 72 h, read-out: Activity
A549 [6] = test: Induction of apoptosis in human A549 cells assessed as early apoptotic cells at 2.5 uM after 72 hrs by Annexin V-phycoerythrin/7-AAD staining based flow cytometric analysis (reference value: 1.13%); format: functional
A549 [7] = test: Induction of apoptosis in human A549 cells assessed as late apoptotic cells at 5 uM after 72 hrs by Annexin V-phycoerythrin/7-AAD staining based flow cytometric analysis (reference value: 1.84%); format: functional
A549 [8] = test: Induction of apoptosis in human A549 cells assessed as increase in PARP cleavage at 1 to 5 uM after 48 hrs by Western blot analysis; format: functional, cell-based
Summary of the method: (§1)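 A549 cells treated at the indicated concentrations for 48 h, then blotted for cleaved caspase-3 and cleaved PARP. RIPA lysis; 35 µg protein on 15% SDS-PAGE, transferred to PVDF. Blocked in 5% milk/PBST; primary antibody 1:1000 overnight at 4 °C, HRP secondary 1:20000 for 1 h, ECL. Bands quantified by densitometry versus β-actin; three separate experiments.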

A549 [9] = test: Induction of apoptosis in human A549 cells assessed as necrotic cells at 5 uM after 72 hrs by Annexin V-phycoerythrin/7-AAD staining based flow cytometric analysis (reference value: 0.45%); format: functional
Histone deacetylase 1 [10] = biological target: T1, Histone deacetylase 1; test: Inhibition of HDAC1 in human A549 cells assessed as increase in H4 acetylation after 24 hrs by immunoblot analysis; format: cell-based
Summary of the method: (§2)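 A549 cells exposed to 1.0, 2.5 and 5.0 µM for 24 h, then immunoblotted for acetylated histone H3 and H4. RIPA lysates (35 µg) run on 15% SDS-PAGE and transferred to PVDF. Primary antibody 1:1000 overnight at 4 °C, HRP secondary 1:20000, ECL. Densitometry relative to β-actin; three independent experiments.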

A549 [11] = test: Induction of G2/M cell cycle arrest in human A549 cells assessed as decrease in CDK1 expression at 1 to 2.5 uM by Western blot analysis; format: functional, cell-based
Summary of the method: (§3)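 Cell-cycle arm: A549 whole-cell lysates probed for CDK1 and cyclin B. Lysis in RIPA buffer; 35 µg protein run on 15% SDS-PAGE and blotted to PVDF. Blocked in 5% milk/PBST; primary antibody 1:1000 at 4 °C overnight, HRP secondary 1:20000 for 1 h at room temperature, ECL detection. Densitometry relative to β-actin; three separate experiments.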

A549 [12] = test: Inhibition of colony formation in human A549 cells at 1 to 2.5 uM after 7 days by crystal violet staining based assay; format: functional, cell-based
Summary of the method: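 A549 cells plated at 800 per 35 mm dish and treated for one week, with medium replenished every 24 h. Cells were washed with PBS, fixed in methanol and stained with 1% crystal violet for 15 min. Colonies were counted. Triplicate, repeated three times.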

A549 [13] = test: Induction of apoptosis in human A549 cells assessed as early apoptotic cells at 5 uM after 72 hrs by Annexin V-phycoerythrin/7-AAD staining based flow cytometric analysis (reference value: 1.13%); format: functional
A549 [14] = test: Induction of apoptosis in human A549 cells assessed as increase in caspase-3 cleavage at 1 to 5 uM after 48 hrs by Western blot analysis; format: functional, cell-based
Summary of the method: as §1

A549 [15] = test: Induction of apoptosis in human A549 cells assessed as viable cells at 5 uM after 72 hrs by Annexin V-phycoerythrin/7-AAD staining based flow cytometric analysis (reference value: 96.57%); format: functional
A549 [16] = test: Induction of apoptosis in human A549 cells after 72 hrs by Annexin V-phycoerythrin/7-AAD staining based flow cytometric analysis; format: functional, cell-based
Histone deacetylase 1 [17] = biological target: T1, Histone deacetylase 1; test: Inhibition of HDAC1 in human A549 cells assessed as increase in H3 acetylation after 24 hrs by immunoblot analysis; format: cell-based
Summary of the method: as §2

A549 [18] = test: Induction of apoptosis in human A549 cells assessed as viable cells at 1 uM after 72 hrs by Annexin V-phycoerythrin/7-AAD staining based flow cytometric analysis (reference value: 96.57%); format: functional; conditions: A549, 72 h, read-out: Activity
A549 [19] = test: Induction of apoptosis in human A549 cells assessed as early apoptotic cells at 1 uM after 72 hrs by Annexin V-phycoerythrin/7-AAD staining based flow cytometric analysis (reference value: 1.13%); format: functional
A549 [20] = test: Induction of apoptosis in human A549 cells assessed as late apoptotic cells at 2.5 uM after 72 hrs by Annexin V-phycoerythrin/7-AAD staining based flow cytometric analysis (reference value: 1.84%); format: functional
A549 [21] = test: Induction of apoptosis in human A549 cells assessed as necrotic cells at 1 uM after 72 hrs by Annexin V-phycoerythrin/7-AAD staining based flow cytometric analysis (reference value: 0.45%); format: functional
A549 [22] = test: Induction of apoptosis in human A549 cells assessed as late apoptotic cells at 1 uM after 72 hrs by Annexin V-phycoerythrin/7-AAD staining based flow cytometric analysis (reference value: 1.84%); format: functional
A549 [23] = test: Induction of G2/M cell cycle arrest in human A549 cells assessed as decrease in CyclinB1 expression at 1 to 2.5 uM by Western blot analysis; format: functional, cell-based
Summary of the method: as §3

A549 [24] = test: Antimetastatic activity in human A549 cells reduction in cell migration after 24 hrs by wound healing assay; format: functional, cell-based
Summary of the method: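 A549 cells (1.5x10⁵) plated in 6-well dishes and grown overnight to confluent monolayers. Monolayers were wounded with a pipette tip, then treated at various concentrations for 24 h. Wounds were photographed at 0, 12 and 24 h and migration distance measured. Result is % wound closure relative to 0 h. Triplicate, repeated three times.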

A549 [25] = test: Induction of apoptosis in human A549 cells assessed as necrotic cells at 2.5 uM after 72 hrs by Annexin V-phycoerythrin/7-AAD staining based flow cytometric analysis (reference value: 0.45%); format: functional
A549 [26] = test: Induction of cell cycle arrest in human A549 cells assessed as accumulation at G2/M phase at 5 uM after 24 hrs by PI/RNaseA staining based flow cytometry analysis relative to control; format: functional
Summary of the method: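 A549 cells treated for 24 h, with vehicle as control. Cells were fixed in 70% ice-cold ethanol overnight at −20 °C, then stained with PI containing RNase A for 30 min at 37 °C. DNA content was read by flow cytometry. Mean ± SD of phase percentages from three independent experiments.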

T1 sequence (Q13547 whole entry): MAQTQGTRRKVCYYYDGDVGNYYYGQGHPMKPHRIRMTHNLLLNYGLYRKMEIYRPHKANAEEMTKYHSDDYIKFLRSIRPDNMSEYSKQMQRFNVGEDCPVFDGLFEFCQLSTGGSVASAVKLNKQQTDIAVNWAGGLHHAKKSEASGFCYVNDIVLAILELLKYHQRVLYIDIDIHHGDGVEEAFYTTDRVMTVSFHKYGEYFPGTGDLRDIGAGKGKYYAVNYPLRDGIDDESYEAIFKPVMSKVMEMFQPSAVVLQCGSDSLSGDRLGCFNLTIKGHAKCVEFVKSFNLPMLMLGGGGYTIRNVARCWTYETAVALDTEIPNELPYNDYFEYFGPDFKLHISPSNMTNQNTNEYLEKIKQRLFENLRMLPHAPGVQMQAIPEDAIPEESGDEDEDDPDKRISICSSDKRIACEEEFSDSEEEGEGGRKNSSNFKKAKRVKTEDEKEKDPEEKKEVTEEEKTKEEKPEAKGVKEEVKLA

inhibition (Homo sapiens): 38%
SMILES: COc1ccccc1N(Cc1cccc(C(=O)NCc2ccccc2)c1)C(=O)CCCCCC(=O)NO

inhibition (Homo sapiens): 21%
SMILES: COc1ccccc1N(Cc1cccc(Br)c1)C(=O)CCCCCC(=O)NO

inhibition (Homo sapiens): 4%
SMILES: COc1ccccc1N(Cc1cccc(C(=O)NCCCCCCc2ccccc2)c1)C(=O)CCCCCC(=O)NO

inhibition (Homo sapiens): 37%
SMILES: COc1ccccc1N(Cc1cccc(NC(=O)Cc2ccccc2)c1)C(=O)CCCCCC(=O)NO

inhibition (Homo sapiens): 20%
SMILES: CCNC(=O)c1cccc(CN(C(=O)CCCCCC(=O)NO)c2ccccc2OC)c1

inhibition (Homo sapiens): 38%
SMILES: COc1ccccc1N(Cc1cccc(C(=O)NCCc2ccccc2)c1)C(=O)CCCCCC(=O)NO

inhibition (Homo sapiens): 15%
SMILES: COc1ccccc1N(Cc1cccc(C(=O)NCCCCc2ccccc2)c1)C(=O)CCCCCC(=O)NO

inhibition (Homo sapiens): 20%
SMILES: CCN(CC)C(=O)c1cccc(CN(C(=O)CCCCCC(=O)NO)c2ccccc2OC)c1

Ratio IC50 (Histone deacetylase 1 [1]): 10.9
IC50 (MDA-MB-231): 7.24 µM
IC50 (Histone deacetylase 1 [2]): 0.0023 µM
inhibition (Homo sapiens): 53%
IC50 (A549 [4]): 4.05 µM
IC50 (MCF7): 7.17 µM
SMILES: COc1ccc(N(Cc2cccc(C(=O)NCCc3ccc(F)cc3)c2)C(=O)CCCCCC(=O)NO)cc1
IC50 (MCF-10A): > 50 µM
IC50 (BEAS-2B): > 20 µM
IC50 [3]: > 50 µM

inhibition (Homo sapiens): 21%
SMILES: CCNC(=O)c1cccc(CN(C(=O)CCCCCC(=O)NO)c2ccc(O)cc2)c1

inhibition (Homo sapiens): 34%
SMILES: COc1ccccc1N(Cc1cccc(C(=O)NCCCCc2ccc(F)cc2)c1)C(=O)CCCCCC(=O)NO

Ratio IC50 (Histone deacetylase 1 [1]): 11.4
inhibition (Histone deacetylase 1 [10]): Dose-dependent effect
IC50 (MDA-MB-231): 6.87 µM
IC50 (Histone deacetylase 1 [2]): 0.0022 µM
inhibition (Homo sapiens): 51%
inhibition (Histone deacetylase 1 [17]): Dose-dependent effect
IC50 (A549 [4]): 2.13 µM
IC50 (MCF7): 6.96 µM
SMILES: CCNC(=O)c1cccc(CN(C(=O)CCCCCC(=O)NO)c2ccc(OC)cc2)c1
viability at 2.5 µM (A549 [5]): 42%
Activity (A549 [6]): 29.35%
Activity (A549 [7]): 57.6%
Activity (A549 [8]): Active
Activity (A549 [9]): 0.89%
Activity (A549 [11]): Active
inhibition (A549 [12]): Active
Activity (A549 [13]): 23.85%
Activity (A549 [14]): Active
IC50 (MCF-10A): > 100 µM
IC50 (BEAS-2B): > 100 µM
IC50 [3]: > 100 µM
viability at 5 µM (A549 [15]; Homo sapiens, A549, 72 h, read-out: Activity): 17.7%
Activity (A549 [16]): Dose-dependent effect
viability at 1 µM (A549 [18]): 69.1%
Activity (A549 [19]): 21.86%
Activity (A549 [20]): 27.09%
Activity (A549 [21]): 0.86%
Activity (A549 [22]): 8.17%
Activity (A549 [23]): Active
Activity (A549 [24]): Dose-dependent effect
Activity (A549 [25]): 1.54%
Activity (A549 [26]): 40.3%

inhibition (Homo sapiens): 49%
SMILES: COc1ccc(N(Cc2cccc(NC(=O)CCc3ccc(F)cc3)c2)C(=O)CCCCCC(=O)NO)cc1

inhibition (Homo sapiens): 27%
SMILES: COc1ccc(CCNC(=O)c2cccc(CN(C(=O)CCCCCC(=O)NO)c3ccccc3OC)c2)cc1

inhibition (Homo sapiens): 22%
SMILES: CCC(=O)Nc1cccc(CN(C(=O)CCCCCC(=O)NO)c2ccccc2OC)c1

inhibition (Homo sapiens): 16%
SMILES: COc1ccccc1N(Cc1cccc(C(=O)NCCCCCc2ccccc2)c1)C(=O)CCCCCC(=O)NO

SMILES: O=C(CCCCCCC(=O)Nc1ccccc1)NO [VORINOSTAT]
Activity (A549 [7]): 58.86%
Activity (A549 [9]): 1.15%
Activity (A549 [13]): 16.78%
Activity (A549 [15]): 23.22%
Activity (A549 [26]): 24.97%

inhibition (Homo sapiens): 39%
SMILES: COc1ccccc1N(Cc1cccc(C(=O)NCCc2ccc(F)cc2)c1)C(=O)CCCCCC(=O)NO

inhibition (Homo sapiens): 36%
SMILES: COc1ccccc1N(Cc1cccc(C(=O)NCCc2ccc(Cl)cc2)c1)C(=O)CCCCCC(=O)NO

Source: ChEMBL document CHEMBL4373678, “Development of hydroxamate-based histone deacetylase inhibitors of bis-substituted aromatic amides with antitumor activities” (Medchemcomm, 2019)
